According to ChEMBL document CHEMBL1158804, “Lupane triterpenoids from Maytenus species” (J Nat Prod, 2005):
Values after ≈ are worked out from the molar mass of the structure shown. Active and inactive are the calls of the source. No cut-off for these calls is given here.

Tests used:
Staphylococcus aureus = assay: Antibacterial activity against Staphylococcus aureus ATCC 6538 up to 40 ug/mL by broth microdilution method; assay type: functional, organism-based
How it was run: (§1)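 Compounds are dissolved in DMSO. The minimal inhibitory concentration is estimated by broth microdilution.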

Enterococcus faecalis = assay: Antibacterial activity against Enterococcus faecalis CECT 795 up to 40 ug/mL by broth microdilution method; assay type: functional, organism-based; how it was run: as §1
[1] = tested on: Staphylococcus epidermidis; assay: Antibacterial activity against Staphylococcus epidermidis CECT 232 up to 40 ug/mL by broth microdilution method; assay type: functional, organism-based; how it was run: as §1
Vero = assay: Cytotoxicity against african green monkey Vero cells after 48 hrs by MTT assay; assay type: cell-based; conditions: Chlorocebus sabaeus
How it was run: (§2)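 Monolayers are cultured in DMEM with 5% fetal calf serum and 1% penicillin-streptomycin at 37 °C, 5% CO2 and 90% humidity. Exponentially growing cells (2 × 10^4 cells/well) are exposed to a range of compound concentrations for 48 h at 37 °C. Viability is read by colorimetric MTT reduction.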

Pseudomonas aeruginosa = assay: Antibacterial activity against Pseudomonas aeruginosa AK 958 up to 40 ug/mL by broth microdilution method; assay type: functional, organism-based; how it was run: as §1
Bacillus pumilus = assay: Antibacterial activity against Bacillus pumilus CECT 29 up to 40 ug/mL by broth microdilution method; assay type: functional, organism-based; how it was run: as §1
Candida albicans = assay: Antifungal activity against Candida albicans UBC1 up to 40 ug/mL by broth microdilution method; assay type: functional, organism-based
How it was run: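 The yeast is grown on Sabouraud agar at 37 °C. Compounds are dissolved in DMSO, and the minimal inhibitory concentration is estimated by broth microdilution.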

Priestia megaterium = assay: Antibacterial activity against Bacillus megaterium CECT 44 up to 40 ug/mL by broth microdilution method; assay type: functional, organism-based; how it was run: as §1
Bacillus cereus = assay: Antibacterial activity against Bacillus cereus CECT 496 up to 40 ug/mL by broth microdilution method; assay type: functional, organism-based; how it was run: as §1
Salmonella = assay: Antibacterial activity against Salmonella sp. CECT 456 up to 40 ug/mL by broth microdilution method; assay type: functional, organism-based; how it was run: as §1
Escherichia coli = assay: Antibacterial activity against Escherichia coli CECT 99 up to 40 ug/mL by broth microdilution method; assay type: functional, organism-based; how it was run: as §1
HeLa = assay: Cytotoxicity against human HeLa cells after 48 hrs by MTT assay; assay type: functional, cell-based; how it was run: as §2
Proteus mirabilis = assay: Antibacterial activity against Proteus mirabilis CECT170 up to 40 ug/mL by broth microdilution method; assay type: functional, organism-based; how it was run: as §1
HEp-2 = assay: Cytotoxicity against human Hep2 cells after 48 hrs by MTT assay; assay type: functional, cell-based; conditions: HEp-2, 48 h; how it was run: as §2
[2] = tested on: Mycolicibacterium smegmatis; assay: Antibacterial activity against Mycobacterium smegmatis CECT 3032 up to 40 ug/mL by broth microdilution method; assay type: functional, organism-based; how it was run: as §1
Bacillus subtilis = assay: Antibacterial activity against Bacillus subtilis CECT 39 up to 40 ug/mL by broth microdilution method; assay type: functional, organism-based; how it was run: as §1
[3] = tested on: Staphylococcus saprophyticus; assay: Antibacterial activity against Staphylococcus saprophyticus CECT 235 up to 40 ug/mL by broth microdilution method; assay type: functional, organism-based; how it was run: as §1

Row | SMILES | Activity (Staphylococcus aureus) | Activity (Enterococcus faecalis) | Activity [1] | IC50 (Vero) [µg/mL] | Activity (Pseudomonas aeruginosa) | Activity (Bacillus pumilus) | Activity (Candida albicans) | Activity (Priestia megaterium) | Activity (Bacillus cereus) | Activity (Salmonella) | Activity (Escherichia coli) | IC50 (HeLa) [µg/mL] | Activity (Proteus mirabilis) | IC50 (HEp-2) [µg/mL] | Activity [2] | Activity (Bacillus subtilis) | Activity [3]
1 | CC(C)[C@@H]1CC[C@]2(C)CC[C@]3(C)[C@@H](CC[C@@H]4[C@@]5(C)CC[C@H](OC(=O)/C=C/c6ccc(O)c(O)c6)C(C)(C)[C@@H]5CC[C@]43C)[C@@H]12 | inactive | inactive | inactive | > 10 | inactive | inactive | inactive | inactive | inactive | inactive | inactive | > 10 | inactive | > 10 | inactive | inactive | inactive
2 | C=C(C)[C@@H]1CC[C@]2(CO)CC[C@]3(C)[C@@H](CC[C@@H]4[C@@]5(C)CCC(=O)C(C)(C)[C@@H]5[C@H](O)C[C@]43C)[C@@H]12 | inactive | inactive | inactive | > 10 | inactive | inactive | inactive | inactive | inactive | inactive | inactive | > 10 | inactive | > 10 | inactive | inactive | inactive
3 | C=C(CO)[C@@H]1CC[C@]2(CO)CC[C@]3(C)[C@@H](CC[C@@H]4[C@@]5(C)CCC(=O)C(C)(C)[C@@H]5CC[C@]43C)[C@@H]12 | inactive | inactive | inactive | > 10 | inactive | inactive | inactive | inactive | inactive | inactive | inactive | 4 (≈ 8.76 µM) | inactive | 7.1 (≈ 15.5 µM) | inactive | inactive | inactive
4 | C=C(C)[C@@H]1CC[C@]2(CO)CC[C@]3(C)[C@H](C[C@@H](O)[C@@H]4[C@@]5(C)CC[C@@H](O)C(C)(C)[C@@H]5CC[C@]43C)[C@@H]12 | inactive | inactive | inactive | > 10 | inactive | inactive | inactive | inactive | inactive | inactive | inactive | > 10 | inactive | > 10 | inactive | inactive | inactive
5 | C=C(C)[C@@H]1CC[C@]2(CO)CC[C@]3(C)[C@H](CC[C@@H]4[C@@]5(C)CC[C@H](O)C(C)(C)[C@@H]5[C@H](O)C[C@]43C)[C@@H]12 | inactive | inactive | inactive | > 10 | inactive | inactive |  | inactive | inactive | inactive | inactive | > 10 | inactive | > 10 | inactive | inactive | inactive
6 | C=C(C)[C@@H]1CC[C@]2(CO)CC[C@]3(C)[C@H](CC[C@@H]4[C@@]5(C)CC[C@H](OC(=O)/C=C/c6ccc(O)c(O)c6)C(C)(C)[C@@H]5CC[C@]43C)[C@@H]12 | inactive | inactive | inactive | > 10 | inactive | inactive | inactive | inactive | inactive | inactive | inactive | > 10 | inactive | > 10 | inactive | inactive | inactive
7 | C=C(C)[C@@H]1CC[C@]2(CO)CC[C@]3(C)[C@H](CC[C@@H]4[C@@]5(C)C=CC(=O)C(C)(C)[C@@H]5CC[C@]43C)[C@@H]12 | inactive | inactive | inactive | > 10 | inactive | inactive |  | inactive | inactive | inactive | inactive | > 10 | inactive | > 10 | inactive | inactive | inactive
8 | C=C(C)[C@@H]1CC[C@]2(C)CC[C@]3(C)[C@@H](CC[C@@H]4[C@@]5(C)[C@@H](O)C[C@@H](O)C(C)(C)[C@@H]5CC[C@]43C)[C@@H]12 | inactive | inactive | inactive | > 10 | inactive | inactive | inactive | inactive | inactive | inactive | inactive | > 10 | inactive | > 10 | inactive | inactive | inactive
9 | C=C(C)[C@@H]1CC[C@]2(CO)CC[C@]3(C)[C@H](CC[C@@H]4[C@@]5(C)CC[C@@H](O)C(C)(C)[C@@H]5CC[C@]43C)[C@@H]12 [3-EPI-BETULIN] | inactive | inactive | inactive | > 10 | inactive | inactive | inactive | inactive | inactive | inactive | inactive | > 10 | inactive | > 10 | inactive | inactive | inactive
10 | C=C(C)[C@@H]1CC[C@]2(CO)CC[C@]3(C)[C@H](CC[C@@H]4[C@@]5(C)CC[C@H](O)C(C)(C)[C@@H]5CC[C@]43C)[C@@H]12 [BETULIN] | inactive | inactive | inactive | > 10 | inactive | inactive | inactive | inactive | inactive | inactive | inactive | > 10 | inactive | > 10 | inactive | inactive | inactive
11 | C=C(C)[C@@H]1CC[C@]2(CO)CC[C@]3(C)[C@H](CC[C@@H]4[C@@]5(C)CCC(=O)C(C)(C)[C@@H]5CC[C@]43C)[C@@H]12 [BETULONE] | inactive | inactive | inactive | > 10 | inactive | inactive | inactive | inactive | inactive | inactive | inactive | > 10 | inactive | > 10 | inactive | inactive | inactive
12 | C=C(C)[C@@H]1CC[C@]2(C(=O)O)CC[C@]3(C)[C@H](CC[C@@H]4[C@@]5(C)CC[C@@H](O)C(C)(C)[C@@H]5CC[C@]43C)[C@@H]12 [EPIBETULINIC ACID] | inactive | inactive | inactive | > 10 | inactive | inactive | inactive | inactive | inactive | inactive | inactive | 2.1 (≈ 4.6 µM) | inactive | 3.1 (≈ 6.79 µM) | inactive | inactive | inactive
